In ChEMBL document CHEMBL4765243, “Discovery of Novel Bromophenol-Thiosemicarbazone Hybrids as Potent Selective Inhibitors of Poly(ADP-ribose) Polymerase-1 (PARP-1) for Use in Cancer” (J Med Chem, 2019):
Activity calls are given as the source filed them. No cut-off for these calls is given here.

How the values were obtained:
[1] = target: T1, Poly [ADP-ribose] polymerase 1 (Homo sapiens, UniProt P09874); assay: Inhibition of human recombinant GST-tagged PARP-1 expressed in Escherichia coli assessed as reduction in NAD+-dependent ADP ribosylation incubated for 30 mins in presence and NAD by resazurin dye based fluorescence analysis
SK-OV-3 [2] = assay: Induction of autophagy in human SKOV3 cells assessed as increase in Atg-14 protein level at 10 uM incubated for 48 hrs by western blot analysis; type: functional, cell-based
How it was run: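 SK-OV-3 cells seeded in 6-well plates, treated 48 h. Protein lysates separated on 8-15 % SDS-PAGE and transferred to PVDF. Membranes blocked in 5 % nonfat milk, probed with primary antibody overnight at 4 °C, then secondary antibody 1 h at room temperature. Bands detected by enhanced chemiluminescence.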

[3] = target: T1, Poly [ADP-ribose] polymerase 1; assay: Inhibition of PARP-1 in human SKOV3 cells assessed as decrease in MCM7 protein expression level at 2.5 to 10 uM incubated for 48 hrs by western blot analysis; type: cell-based; details: SK-OV-3, dose 2.5-10 µM
How it was run: (§1)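 SK-OV-3 cells were grown in McCOY's 5A, seeded in 6-well plates and treated for 48 h. Lysate proteins were separated by 8-15 % SDS-PAGE and transferred to PVDF membranes. Membranes were blocked in 5 % nonfat milk, probed with primary antibody overnight at 4 °C and with HRP secondary antibody for 1 h at room temperature, then detected by enhanced chemiluminescence. Images are representative of 3 independent experiments.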

[4] = Subacute toxicity in SPF Kunming mouse assessed as change in kidney at 1000 mg/kg, po administered for 14 days by H and E staining based microscopic analysis; type: organism-based; details: in vivo, 336 h, time 14 day
How it was run: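 Twenty SPF Kunming mice (18 - 22 g), half male and half female, randomised into 2 groups of 5 males + 5 females. Treated group dosed orally at 1000 mg/kg once daily for 14 days. Death, clinical signs and body weight monitored. After 14 days: isoflurane anaesthesia, decapitation, tissues collected for H&E histology.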

[5] = Tmax in Sprague-Dawley rat at 2 mg/kg, iv by LC/MS/MS analysis; type: ADME, organism-based; details: in vivo
How it was run: (§2)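 Male Sprague-Dawley rats, 4 per group, dosed once orally at 10 mg/kg or intravenously at 2 mg/kg. Blood taken from the saphenous vein for plasma. Drug levels measured by LC-MS-MS, with parameters derived by noncompartmental analysis.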

[6] = AUC (0 to infinity) in Sprague-Dawley rat at 10 mg/kg, po by LC/MS/MS analysis; type: ADME, organism-based; design: time infinity, route oral, dose 10 mg/kg; details: in vivo
[7] = Toxicity in Balb/c nude mouse xenografted with human SKOV3 cells assessed as histological changes in heart at 25 to 50 mg/kg, po for 21 days by H and E staining based microscopic analysis; type: organism-based; details: in vivo, 504 h, dose 25-50 mg/kg, time 21 day
How it was run: (§3)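 SK-OV-3 xenografts in female BALB/c nude mice were dosed orally at 25 or 50 mg/kg in 0.5% CMC-Na for 21 days. Tumours were then snap-frozen in liquid nitrogen or fixed in 10% neutral-buffered formalin. Analysis used western blotting, H&E and immunohistochemistry on paraffin sections (Ki67, γ-H2AX).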

[8] = Selectivity index, ratio of IC50 for inhibition of human recombinant N-terminal GST-tagged PARP-2 to IC50 for inhibition of human recombinant GST-tagged PARP-1
SK-OV-3 [9] = assay: Antitumor activity against human SKOV3 cells xenografted in Balb/c nude mouse assessed as increase in gamma-H2AX expression in tumor at 25 to 50 mg/kg, po for 21 days by immunohistochemistry analysis; type: functional, organism-based; details: dose 25-50 mg/kg, time 21.0 day; how it was run: as §3
SK-OV-3 [10] = assay: Induction of apoptosis in human SKOV3 cells assessed as increase in caspase-3 expression at 2.5 to 10 uM incubated for 48 hrs by western blot analysis; type: functional, cell-based; details: dose 2.5-10 µM
SK-OV-3 [11] = assay: Induction of autophagy in human SKOV3 cells assessed as increase in Beclin-1 protein level at 10 uM incubated for 48 hrs by western blot analysis; type: functional, cell-based
How it was run: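 SK-OV-3 cells in 6-well plates treated 48 h. Lysates separated by 8-15% SDS-PAGE and transferred to PVDF. Membranes blocked in 5% milk and probed overnight at 4 °C with LC3 or Beclin 1 antibodies. HRP secondary applied 1 h at room temperature; detection by ECL.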

Caco-2 = assay: Antiproliferative activity against human Caco-2 cells assessed as cell growth inhibition incubated for 48 hrs by MTT assay; type: functional, cell-based; details: Caco-2, 48 h
How it was run: (§4)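 Cells seeded in 96-well plates and exposed to compounds for 48 h; viability read by MTT. Each experiment repeated three times. SK-OV-3 grown in McCOY's 5A, Bel-7402 and HL-7702 in RPMI-1640, HepG2 in DMEM, Caco-2 in MEM.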

[12] = Toxicity in Balb/c nude mouse xenografted with human SKOV3 cells assessed as change in body weight at 25 mg/kg, po for 21 days and measured every third day; type: organism-based; details: in vivo, 504 h, time 21 day
How it was run: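 Female BALB/c nu/nu mice, 6-8 weeks old, kept under SPF conditions. Each received 5×10^6 SK-OV-3 cells s.c. At 80–120 mm3 tumour volume, mice were split into four groups (n=6). […] Caliper measurement every three days; volume = X × (Y2/2).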

Bel-7402 = assay: Antiproliferative activity against human Bel-7402 cells assessed as cell growth inhibition at 20 uM incubated for 48 hrs by MTT assay relative to control; type: functional
HepG2 = assay: Antiproliferative activity against human HepG2 cells assessed as cell growth inhibition at 20 uM incubated for 48 hrs by MTT assay relative to control; type: functional
SK-OV-3 [13] = assay: Antitumor activity against human SKOV3 cells xenografted in Balb/c nude mouse assessed as tumor growth inhibition at 50 mg/kg, po for 21 days and measured every third day; details: SK-OV-3, po, 504 h, read-out: INH
[14] = target: T1, Poly [ADP-ribose] polymerase 1; details: dose 100.0 nM, time 30.0 min
[15] = target: T1, Poly [ADP-ribose] polymerase 1; assay: Inhibition of PARP-1 in human SKOV3 cells assessed as intracellular poly-ADP ribose level at 2.5 to 10 uM incubated for 48 hrs by Western blot analysis; type: cell-based; details: SK-OV-3, dose 2.5-10 µM; how it was run: as §1
[16] = Tmax in Sprague-Dawley rat at 10 mg/kg, po by LC/MS/MS analysis; type: ADME, organism-based; details: in vivo; how it was run: as §2
L02 = assay: Cytotoxicity against human HL7702 cells assessed as cell growth inhibition incubated for 48 hrs by MTT assay; type: cell-based; details: L02, 48 h; how it was run: as §4
[17] = Toxicity in Balb/c nude mouse xenografted with human SKOV3 cells assessed as histological changes in kidney at 25 to 50 mg/kg, po for 21 days by H and E staining based microscopic analysis; type: organism-based; details: in vivo, 504 h, dose 25-50 mg/kg, time 21 day; how it was run: as §3
SK-OV-3 [18] = assay: Induction of apoptosis in human SKOV3 cells assessed as increase in Bax expression at 2.5 to 10 uM incubated for 48 hrs by western blot analysis; type: functional, cell-based; details: dose 2.5-10 µM
SK-OV-3 [19] = assay: Induction of autophagy in human SKOV3 cells assessed as increase in formation of autophagosomes at 10 uM incubated for 48 hrs by TEM analysis; type: functional, cell-based
How it was run: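 SK-OV-3 cells exposed to 10 µM for 48 h, then fixed, dehydrated and resin-embedded. 200 nm sections on formvar grids, counterstained with uranyl acetate and lead citrate, imaged by transmission electron microscopy.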

T1 sequence (P09874 whole entry): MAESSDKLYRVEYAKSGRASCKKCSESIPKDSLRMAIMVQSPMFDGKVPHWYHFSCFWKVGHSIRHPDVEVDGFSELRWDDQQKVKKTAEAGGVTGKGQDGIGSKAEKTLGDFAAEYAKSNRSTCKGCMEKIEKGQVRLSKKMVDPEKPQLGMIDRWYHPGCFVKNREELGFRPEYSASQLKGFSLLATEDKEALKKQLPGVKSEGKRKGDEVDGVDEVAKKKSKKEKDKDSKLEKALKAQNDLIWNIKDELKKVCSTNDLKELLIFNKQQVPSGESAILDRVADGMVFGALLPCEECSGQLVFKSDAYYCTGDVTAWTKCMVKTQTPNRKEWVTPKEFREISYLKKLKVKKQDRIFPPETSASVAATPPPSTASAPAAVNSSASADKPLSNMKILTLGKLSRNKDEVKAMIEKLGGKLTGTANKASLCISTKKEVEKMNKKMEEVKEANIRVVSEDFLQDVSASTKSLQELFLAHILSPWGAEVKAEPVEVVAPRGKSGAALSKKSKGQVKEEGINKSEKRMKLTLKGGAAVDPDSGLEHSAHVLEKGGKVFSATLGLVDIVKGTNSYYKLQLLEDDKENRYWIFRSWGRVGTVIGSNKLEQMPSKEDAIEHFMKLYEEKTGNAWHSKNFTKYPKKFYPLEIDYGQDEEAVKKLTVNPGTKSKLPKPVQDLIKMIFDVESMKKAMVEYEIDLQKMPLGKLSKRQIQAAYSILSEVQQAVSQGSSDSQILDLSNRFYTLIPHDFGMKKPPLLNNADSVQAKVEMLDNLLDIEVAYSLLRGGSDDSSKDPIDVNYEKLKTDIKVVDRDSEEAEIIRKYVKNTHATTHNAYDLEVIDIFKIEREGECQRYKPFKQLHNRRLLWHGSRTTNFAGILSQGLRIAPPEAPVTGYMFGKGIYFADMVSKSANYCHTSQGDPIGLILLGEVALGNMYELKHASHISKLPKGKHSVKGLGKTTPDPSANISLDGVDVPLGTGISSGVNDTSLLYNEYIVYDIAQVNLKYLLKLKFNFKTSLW

COc1cc(/C=N/NC(N)=S)c(Br)c(Br)c1OC
IC50 [1]: 0.0295 µM
Activity (SK-OV-3 [2]): Active
inhibition [3]: Active
Activity [4]: Non-Toxic
Tmax [5]: 4.8 min
AUC [6]: 0.0839 µM·h
Activity [7]: Non-Toxic
Ratio IC50 [8]: > 33.9
Activity (SK-OV-3 [9]): Active
Activity (SK-OV-3 [10]): Active
Activity (SK-OV-3 [11]): Active
IC50 (Caco-2): 20.5 µM
Activity [12]: Non-Toxic
inhibition at 20 µM (Bel-7402): 63.5%
inhibition at 20 µM (HepG2): 71.6%
inhibition in vivo at 50 mg/kg (SK-OV-3 [13]): 58.7%
inhibition [14]: 84.6%
inhibition [15]: Active
Tmax [16]: 2.5 h
IC50 (L02): 13.3 µM
Activity [17]: Non-Toxic
Activity (SK-OV-3 [18]): Active
Activity (SK-OV-3 [19]): Active
